SR-BI DiI inh: mouse SR-BI HDL lipid transfer inhibition; Q61009; ldlA[mSR-BI] CHO cells, DiI-HDL uptake fluorescence, 3 h; inhibition, % at 12.5 µM; hit rate 0.96% among 320,000; AID 488896;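 active = mean replicate inhibition of at least 70% and a set share of replicates each scoring 70 or more; inconclusive = meets just one of the two criteria; inactive = fails both criteria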;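 note: 0% = median of neutral control wells and 100% = median of positive control wells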
Target sequence (Q61009 whole entry, looked up): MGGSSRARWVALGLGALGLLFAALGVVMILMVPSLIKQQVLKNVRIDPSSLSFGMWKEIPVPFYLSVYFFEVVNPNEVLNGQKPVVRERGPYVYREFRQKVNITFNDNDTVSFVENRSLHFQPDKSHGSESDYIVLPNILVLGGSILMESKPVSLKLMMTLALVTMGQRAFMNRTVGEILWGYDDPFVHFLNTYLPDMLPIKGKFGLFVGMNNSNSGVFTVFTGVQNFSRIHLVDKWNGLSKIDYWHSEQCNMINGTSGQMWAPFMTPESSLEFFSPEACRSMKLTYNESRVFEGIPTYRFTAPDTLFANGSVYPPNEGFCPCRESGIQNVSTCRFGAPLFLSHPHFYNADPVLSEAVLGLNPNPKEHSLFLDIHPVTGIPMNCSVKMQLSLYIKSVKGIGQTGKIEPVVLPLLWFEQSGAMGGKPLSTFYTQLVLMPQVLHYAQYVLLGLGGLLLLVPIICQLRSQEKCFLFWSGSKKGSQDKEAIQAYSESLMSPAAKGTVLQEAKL
Vif imaging: inhibitors of HIV Vif | HEK293T cells, Vif self-association by quenched fluorescence, imaging, 24 h | inhibition, % at 7.49 µM | hit rate 0.35% among 340,000 | AID 602346; in the data active = inhibition above about 50%, passing the limit was not always enough; inconclusive = no clear call, values can overlap the other calls; inactive = below about 31%
TAG inh: triacylglycerol accumulation inhibition. H9c2 cells, Nile Red lipid (TAG) fluorescence; cells loaded with 200 µM oleic acid. inhibition, % at 12.5 µM. hit rate 0.66% among 230,000. AID 651582;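 active = pattern-corrected inhibition of lipid staining of at least 50% with the nuclear-stain viability signal not falling by more than 50%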;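 note: 0% = DMSO wells and 100% = triacsin C control wells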
SR-BI uptake up: activators of SR-BI mediated HDL lipid uptake | CHO ldlA[mSR-BI] cells, DiI-HDL uptake fluorescence, 3 h; 100 = double the neutral-control signal | activation, % at 12.5 µM | hit rate 0.096% among 320,000 | AID 504775;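 active = mean replicate activation of at least 60% and every replicate at or above 60%; inconclusive = mean or all-replicate condition met, but not both; inactive = mean below 60% and not all replicates reaching 60%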;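 note: 0% = median plate neutral-control signal and 100% = twice that signal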
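Test system: SR-BI-overexpressing, LDLR-lacking CHO cells; Also added: labelled HDL, 10 µg/mL; Measured by: bottom-read cell fluorescence after medium removal, ex 550/em 595 nm; Timing: 3 h uptake period with compound, 37 °C; Buffer or medium: F12, 0.5% BSA, 25 mM HEPES; Doses: single compound concentration, delivered by pin transfer.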
SMARCA2 activ: increases SMARCA2 function in MMTV reporter cells. MG213 cells, MMTV-luciferase reporter, dexamethasone, overnight. activation, % at 9.1 µM. hit rate 1% among 370,000. AID 652017; in the data active = activation above about 7.8%;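 note: 0% = vehicle wells and 100% = reference activator wells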
DiI quench: DiI fluorescence quenching in cell-free counter-screen; AID 540326; AC50, µM (titrated, usually from 35 µM), for inactives: at the highest dose activity change, negative = quenching; shares compounds with SR-BI DiI inh; hit rate 20% among 470; cell-free DiI-HDL fluorescence quenching, 30 min;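 active = quenching, a falling signal, with AC50 below a set limit tied to the top valid dose, actives reach about 32 µM in these data; inconclusive = no clear call, values can overlap the other calls; inactive = rising signal, and the rest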
H9c2 TAG conf: confirmation of triacylglycerol accumulation inhibitors. H9c2 lipid accumulation, Nile Red fluorescence; cells loaded with 200 µM oleic acid. shares compounds with TAG inh. hit rate 71% among 990. inhibition, % at 12.5 µM;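 active = mean inhibition across replicates of 40% or more; inactive = mean inhibition below 40%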;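 note: plate controls were DMSO only wells for no effect and Triacsin C treated wells for full effect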
SMARCA2 conf: SMARCA2 activation, confirmation screen | shares compounds with SMARCA2 activ | MG213 cells, MMTV-luciferase with dexamethasone, luminescence, overnight; MG213 cells expressing E1A, Rb sequestered; DMSO wells 0%, reference activator 100% | activation, % at 9.1 µM | hit rate 30% among 3,500;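 active = activation above its plate's cutoff, the mean activation of tested wells plus 3 SD, cut at about 7.9% in these data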
GAL4-VP16 Luc: activates GAL4-VP16 luciferase, flagging SMARCA2 activator hits; shares compounds with SMARCA2 activ; AID 686939; activation, % at 9.1 µM; HEK293 GAL4-VP16 pG5luc reporter, luciferase luminescence; scaled: DMSO wells 0%, SAHA wells 100%; hit rate 41% among 3,500;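 active = activation above the solvent-only control well mean plus 3 SD, averaged across control plates, cut at about 5.2% in these data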
Active calls of the source: *; ? = inconclusive; . = no result given. Sampled rows, rich in hits. Any-hit rate of the full collection: about 2.5%.

SMILES	SR-BI DiI inh	Vif imaging	TAG inh	SR-BI uptake up	SMARCA2 activ	others
COc1ccc(CC2c3cc(OC)c(OC)cc3CCN2C)cc1OC (stereo not drawn)	-24	-12	.	24	0
COc1ccc(N2C(=O)CC(N3CC=C(c4ccccc4)CC3)C2=O)cc1 (stereo not drawn)	9	15	3	-9	11*	SMARCA2 conf=-1;GAL4-VP16 Luc=1
COc1ccc(S(=O)(=O)N2CC3CC(C2)c2cccc(=O)n2C3)cc1 (stereo not drawn)	9	32	7	-9	-2
Nc1cc(C(=O)Nc2ccc(Cl)cc2)ccc1N1CC2CC(C1)c1cccc(=O)n1C2 (stereo not drawn)	8	-4	.	-8	0
COCCCn1c(N)c(C(=O)Nc2ccccc2)c2nc3ccccc3nc21	.	.	59*	.	1	H9c2 TAG conf=72*
CC(=O)c1cc(C(C)=O)c(C)[n+](C)c1C	-20	91*	1	20	2
CCC1CCCCN1CC(=O)c1ccc(OC(F)F)cc1 (stereo not drawn)	-13	-9	.	13	14*	SMARCA2 conf=-4;GAL4-VP16 Luc=1
COC(=O)C1=C(c2ccc(F)cc2OCc2ccccc2)C[C@@H]2CC[C@H]1N2C(=O)NCCCOC(C)C	10	-8	-2	-10	-1
O=c1[nH]sc2cc(F)ccc12	-11	-3	23	11	13*	SMARCA2 conf=11*;GAL4-VP16 Luc=0
N#CC1(c2ccccc2)CCN(C2CC(=O)N(c3ccc(F)cc3)C2=O)CC1 (stereo not drawn)	-24	-2	6	24	-2
CC(C)(C)NC(=O)CN1C(=O)[C@@H](Cc2c[nH]c3ccccc23)N=C(c2ccccc2)c2ccccc21	.	.	.	.	-3
c1ccc2c(c1)CN(Cc1ccc3c(c1)OCO3)Cc1cnnn1-2	.	-2	3	.	5
O=C1c2ccccc2-c2cc3ccccc3cc21	26	-5	5	-26	8
ClCCN(CCCl)c1ccc(-n2cnc3c(Cl)ncnc32)cc1	31	6	28	-31	16*	SMARCA2 conf=-3;GAL4-VP16 Luc=0
COc1cc2c3cc1Oc1cc(ccc1O)C[C@@H]1c4c(cc(OC)c(O)c4Oc4cccc(c4)C[C@@H]3N(C)CC2)CC[N+]1(C)C	-7	0	7	7	1
CC1=CC(O)C(O)C2(C)C1CC1OC(=O)C(O)C3C(C)C(O)C4(O)OCC13C42 (stereo not drawn)	-7	-6	0	7	.
CC1=CC(=C2C(=O)NC(=S)NC2=O)C=C(C(F)(F)F)N1Cc1ccccc1	-11	0	54*	11	0	H9c2 TAG conf=28
O=C(Nc1ccccc1F)OC1CN2CCC1CC2 (stereo not drawn)	84*	-5	-2	-84	-1	DiI quench=-3%
CCNC(=O)C1OC(n2cnc3c(N)ncnc32)C(O)C1O (stereo not drawn)	-20	51*	22	20	0
COc1cccc(N=Nc2c(O)[nH]c(=S)[nH]c2=O)c1	.	-1	57*	.	4	H9c2 TAG conf=47*
COc1cc2c(c(OC)c1OC)-c1ccc(O)cc1C(NC(C)=O)CC2 (stereo not drawn)	5	?	52*	-5	0	H9c2 TAG conf=58*
CC[C@]12CCN(CC3(O)CC3)[C@H](Cc3ccc(O)cc31)C2(C)C	.	.	.	.	0
COc1ccc(-c2nc3ccc(Br)cn3c2CC(=O)N2CCCC2)cc1OC	.	.	.	.	-3
O=C1c2ccccc2-c2cccc3cccc1c23	11	-7	-3	-11	8.6*	SMARCA2 conf=9.5*;GAL4-VP16 Luc=2
COc1ccc(N=Nc2c(O)[nH]c(=S)[nH]c2=O)cc1	-9	1	4	9	5
SMILES	SR-BI DiI inh	Vif imaging	TAG inh	SR-BI uptake up	SMARCA2 activ	others
N[C@@H](Cc1ccc(N(CCCl)CCCl)cc1)C(=O)O	14	7	5	-14	3
CCC(C)NC(=O)c1c(N)n(CCCOC)c2nc3ccccc3nc12 (stereo not drawn)	13	-9	.	-13	1
N#Cc1ccc2nc(-c3ccc(CN4CCC(n5nnc6ccccc65)CC4)cc3)c(-c3ccccc3)nc2c1	.	.	.	.	-6
COc1cc(CCN)c(OC)cc1C	.	.	.	.	-4
COC(=O)[C@]12OC[C@]34C([C@@H](O)[C@@H]1O)[C@]1(C)CC(=O)C(O)=C(C)[C@@H]1C[C@H]3OC(=O)[C@H](O)[C@@H]24 (stereo partly drawn)	-3	-8	65*	3	-2
Cc1ccc2c(c1)NP(=S)(Oc1ccccc1)N2 (stereo not drawn)	11	-10	3	-11	10*	SMARCA2 conf=1;GAL4-VP16 Luc=3
CC(C)(C)c1ccc(S(=O)(=O)N2CC3CC(C2)c2cccc(=O)n2C3)cc1 (stereo not drawn)	-12	-2	.	12	2	DiI quench=0%
COc1cc2c3cc1Oc1cc(ccc1O)C[C@@H]1c4c(cc(OC)c(O)c4Oc4ccc(cc4)C[C@H]3N(C)CC2)CCN1C	-14	-1	28	24	10*	SMARCA2 conf=16*;GAL4-VP16 Luc=1
CCCCCCn1c(=O)c(C(=O)Nc2cnccn2)c(O)c2ccccc21	82*	1	-14	-82	2	DiI quench=-5%
COC(=O)C1=C(c2ccc(OCc3ccccc3)cc2)C[C@@H]2CC[C@H]1N2C(=O)NCc1ccc(OC)c(OC)c1	45	-1	53*	-45	0	H9c2 TAG conf=29
COC(=O)C1=C(c2ccc(OC(F)(F)F)cc2)C[C@@H]2CC[C@H]1N2C(=O)N1CCc2cc(OC)c(OC)cc2C1	.	.	.	.	0
CC(=O)OC12COC1CC(O)C1(C)C(=O)C(O)C3=C(C)C(O)CC(O)(C(OC(=O)c4ccccc4)C21)C3(C)C (stereo not drawn)	1	-17	65*	-1	-5	H9c2 TAG conf=85*
C[C@H]1CNCCN1c1ccc(N2CC[C@H](O)C2)c(C#N)c1	.	.	.	.	1
CC(C)CCC1(CCO)C(=O)NC(=S)NC1=O	-16	-12	10	16	-4
CN(C)C(=S)SSC(=S)N(C)C	-21	3	99	21	15*	SMARCA2 conf=-15;GAL4-VP16 Luc=16*
COc1ccc(C[C@@H]2c3cc(O)c(OC)cc3CCN2C)cc1O	-4	17	68*	4	0	H9c2 TAG conf=10
CCOC(=O)CC[C@@H]1CC[C@]2(CCCN(Cc3ccncc3)C2)O1	.	.	.	.	-5

High-throughput results deposited in PubChem by several laboratories.
